Laboratory results from PMC9929523 (International Journal for Parasitology: Drugs and Drug …, 2023).
Values joined by “and” are separate entries in the source; they are usually repeats but may differ in a detail not shown here. Equal entries are not always repeated. Where two headings read alike, the source gives them in different places.

Experiments:
[1] = system: S. mansoni; conditions: meta-analysis, S. mansoni infections; ref Zwang and Olliaro, 2014; cited from earlier work
[2] = system: schistosomiasis; conditions: sub-Saharan Africa; ref Doenhoff et al., 2009; cited from earlier work
[3] = system: S. haematobium; conditions: meta-analysis, S. haematobium infections; ref Zwang and Olliaro, 2014; cited from earlier work
[4] = Mouse pharmacokinetics; assay type: in vivo
[5] = Formulation solubility; assay type: physicochemical
How it was run: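 The aim was an oral dosing vehicle. Co-solvent solutions (polyethylene glycol or ethanol) were checked for precipitation by diluting 1:10 into saline. A 10 mg/ml solution was prepared in 100 mM acetate buffer, pH 4.5.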

[6] = system: Schistosoma mansoni; experiment: S. mansoni killing in vitro; assay type: cell-based
How it was run: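 Hamster-derived adult male worms, 10 per well, in DMEM with 10% heat-inactivated FBS and antibiotic/antimycotic. Dosed within 2–4 h of harvest from 100X DMSO spikes: 0–143 μM, triplicate, 45 min at 37 °C, 5% CO2. Second set used 143 μM or DMSO for 15, 30 or 45 min. Worms washed thrice and cultured 14 days, medium changed every other day. Daily survival scored by motility, shedding, opacity and tegument blebbing; Kaplan-Meier curves.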

[7] = Hepatic microsomal stability; assay type: in vitro ADME; conditions: mouse, liver microsomes, pH 7.4, intrinsic clearance, 1 μM OXA, 0.2 mg protein per ml
How it was run: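 Test compound (1 μM) incubated with mouse hepatic microsomes at 1, 0.5 and 0.2 mg/mL in 100 mM potassium phosphate, pH 7.4. Samples filtered and analysed by LC-MS/MS. Log-transformed data gave half-life. CLint (μl/min/mg) = ln2 × incubation volume / (half-life × mg protein). Unbound CLint came from the y-intercept of microsomal concentration vs 1/CLint.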

[8] = Estimation of human hepatic inlet; assay type: in vivo
[9] = ref Daneshmend and Homeida, 1987, cited from earlier work
[10] = system: P-gp efflux transporter; experiment: Tissue distribution in P-gp knockout mice; assay type: in vivo, mouse; conditions: wild-type vs P-gp knockout mice, 4 h after 100 mg/kg oral dose
[11] = Clinical human OXA pharmacokinetics; assay type: in vivo; conditions: 40 mg/kg dose, assuming dose proportionality
[12] = Blood to plasma ratio, Rb; assay type: in vitro ADME; conditions: female, C57Bl/6J, mouse, fresh heparinized whole blood and fresh plasma
How it was run: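 Heparinized whole blood from female C57Bl/6J mice and matching fresh plasma were each spiked from a 10 mM DMSO stock to a final 5 μM and held 30 min at 37 °C. Samples were spun at 8000×g for 3 min, extracted into ACN/MeOH with diclofenac internal standard, and measured by LC-MS/MS. Rb = concentration in directly spiked plasma / concentration in plasma from spiked blood.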

[13] = Tissue distribution in wild-type C57Bl/6J mice; assay type: in vivo, mouse; conditions: 4-h time point, 100 mg/kg oral dose
[14] = Estimation of mouse hepatic inlet
[15] = female, C57Bl/6J, mouse, plasma, iv, 3 mg/kg
[16] = female, C57Bl/6J, mouse, plasma, po, 100 mg/kg, pH 4.5
[17] = patients n = 9, single oral dose 1000 mg
[18] = 100 mg/kg PO acetate buffer, WinNonlin one-compartment model
[19] = 100 mg/kg PO acetate buffer, method of residuals

## O=C(C1CCCCC1)N1CC(=O)N2CCc3ccccc3C2C1 (stereo not drawn) [praziquantel]
[1]
  cure rate: 76.7%
[2]
  cure rates: 60–90%
[3]
  cure rate: 77.1%

## CC(C)NCC1CCc2cc(CO)c([N+](=O)[O-])cc2N1 (stereo not drawn) [OXA, oxamniquine]
[4]; 100 mg/kg PO, 100 mM acetate buffer pH 4.5
  Cl clearance: 159 ± 3 mL/min/kg
[4]; [15]
  AUC(0-inf): 1.1 µM·h
  Cmax: 2.2 ± 0.1 µM
  Tmax: 5 min
  clearance: 157 ± 3 mL/min/kg
  half-life: 51 ± 6 min
[4]; [16]
  AUC(0-inf): 26.1 ± 1.7 µM·h
  CL/F: 230 ± 14 mL/min/kg
  Cmax: 11.8 ± 1.6 µM
  Tmax: 50 min
  bioavailability: 69.5 ± 5.3%
  half-life: 58 ± 6 min
[5]
  solubility dependence on pH: increases at low pH
[5]; 100 mM acetate buffer, pH 4.5
  stable solution concentration: 10 mg/mL
[6]; 35.75 μM and 14.3 μM, 45 min exposure, 14 days
  worm killing at lower concentrations: minimal worm killing
[6]; 71.5 μM, 45 min exposure, 14 days
  worm survival: significantly reduced
[6]; 143 μM, 45 min exposure, 14 days
  worm survival: significantly reduced
[6]; 143 μM, 45 min exposure, adult male worms, 14 days
  worm killing: 90%
[6]; 143 μM, exposure 15 and 30 min
  efficacy of worm killing with shorter exposure times: maintained
[7]
  microsomal CLint at 1 μM: 196 µL/min/mg
[8]
  rate of absorption in the human intestine: approximately 2.5 % per minute
[9]; human, approximately 20 mg/kg oral dose
  peak plasma concentrations: 4 to 7 µM
[9]; [17]
  AUC(0-∞): 20.2 ± 4.9 µM·h
  Cmax: 4.5 ± 0.9 µM
  T1/2: 151 ± 23 min
  Tmax: 103 ± 12 min
[10]
  impact of efflux transporter P-gp on tissue distribution: no indication that the efflux transporter P-gp impacts tissue distribution
[11]
  expected maximal plasma levels: 9 to 14 µM
[12]
  blood plasma ratio at 30 min, 5 μM: 1.6
[13]
  bile concentration relative to liver tissue: 15 fold
[14]; [18]
  Inlet Concentration (portal): 118 µM and 118 ± 10 µM
  ka absorption rate constant: 0.043 min⁻¹
[14]; [19]
  Inlet Concentration (portal): 132 µM and 132 ± 11 µM
  ka absorption rate constant: 0.049 min⁻¹
[14]; C57Bl/6J, mouse, in vivo, po, 100 mg/kg, ke elimination rate constant, 100 mg/kg PO acetate buffer, method of residuals
  k el: 0.0002 s⁻¹
[14]; mouse, true value could range between 0.7 and 1
  fraction orally absorbed (Fa x Fg): 0.7
